A short description of data set [1]: Clearance in human liver microsomes. In kind it is ADME, Microsome. The following applies: read-out: CLH. (Microsomes from liver hold many membrane-bound enzymes, among them those of drug oxidation.)
Data set [2] deals with NCI-H460. Nature of the data set: Antiproliferative activity against human H460 cells after 72 hrs by resazurin reduction assay. Particulars: NCI-H460, 72 h. The format is functional, cell-based. An outline of the steps: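 Cells seeded at 3,000 per well, left to adhere overnight, then given inhibitor as a 3-fold serial dilution from 0.0169 nM to 10 μM. After 72 h, 250 μg/mL resazurin was added, followed by 6 h more at 37 °C. Fluorescence was read at ex 560 / em 590 nm.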

Data set [3] deals with Glycogen synthase kinase-3 beta (Homo sapiens, UniProt P49841). Nature of the data set: Inhibition of GSK3B at 1 uM.
Chain of Glycogen synthase kinase-3 beta (P49841 whole entry, looked up): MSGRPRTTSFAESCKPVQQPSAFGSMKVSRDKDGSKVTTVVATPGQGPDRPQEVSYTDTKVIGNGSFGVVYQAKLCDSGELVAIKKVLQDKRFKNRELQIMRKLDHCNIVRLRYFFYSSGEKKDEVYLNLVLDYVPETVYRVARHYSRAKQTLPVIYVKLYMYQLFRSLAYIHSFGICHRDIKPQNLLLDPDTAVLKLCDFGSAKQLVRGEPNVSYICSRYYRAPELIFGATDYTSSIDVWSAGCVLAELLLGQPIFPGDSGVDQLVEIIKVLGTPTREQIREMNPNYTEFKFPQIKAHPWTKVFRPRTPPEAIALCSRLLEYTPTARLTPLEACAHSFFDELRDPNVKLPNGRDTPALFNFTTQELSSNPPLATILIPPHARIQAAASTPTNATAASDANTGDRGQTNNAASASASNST
For data set [4], the target named is RAC-alpha serine/threonine-protein kinase (Homo sapiens, UniProt P31749). The data set can be described thus: Inhibition of AKT1 at 1 uM.
Chain of RAC-alpha serine/threonine-protein kinase (P31749 whole entry): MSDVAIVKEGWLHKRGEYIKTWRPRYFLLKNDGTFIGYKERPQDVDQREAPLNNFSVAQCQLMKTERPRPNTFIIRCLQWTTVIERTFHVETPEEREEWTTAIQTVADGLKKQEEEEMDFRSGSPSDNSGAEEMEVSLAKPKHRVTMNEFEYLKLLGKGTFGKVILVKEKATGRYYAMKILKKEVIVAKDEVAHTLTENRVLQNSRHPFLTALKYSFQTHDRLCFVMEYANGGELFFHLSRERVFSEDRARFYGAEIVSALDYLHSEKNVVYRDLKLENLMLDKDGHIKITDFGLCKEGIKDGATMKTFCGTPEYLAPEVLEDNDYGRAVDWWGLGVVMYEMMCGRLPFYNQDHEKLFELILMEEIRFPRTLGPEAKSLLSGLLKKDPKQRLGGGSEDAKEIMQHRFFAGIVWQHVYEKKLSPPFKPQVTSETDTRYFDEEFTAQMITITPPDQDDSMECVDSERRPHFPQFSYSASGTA
Data set [5] concerns the target T1, Tyrosine-protein kinase JAK3 (Homo sapiens) (UniProt P52333).
T1 sequence (whole entry): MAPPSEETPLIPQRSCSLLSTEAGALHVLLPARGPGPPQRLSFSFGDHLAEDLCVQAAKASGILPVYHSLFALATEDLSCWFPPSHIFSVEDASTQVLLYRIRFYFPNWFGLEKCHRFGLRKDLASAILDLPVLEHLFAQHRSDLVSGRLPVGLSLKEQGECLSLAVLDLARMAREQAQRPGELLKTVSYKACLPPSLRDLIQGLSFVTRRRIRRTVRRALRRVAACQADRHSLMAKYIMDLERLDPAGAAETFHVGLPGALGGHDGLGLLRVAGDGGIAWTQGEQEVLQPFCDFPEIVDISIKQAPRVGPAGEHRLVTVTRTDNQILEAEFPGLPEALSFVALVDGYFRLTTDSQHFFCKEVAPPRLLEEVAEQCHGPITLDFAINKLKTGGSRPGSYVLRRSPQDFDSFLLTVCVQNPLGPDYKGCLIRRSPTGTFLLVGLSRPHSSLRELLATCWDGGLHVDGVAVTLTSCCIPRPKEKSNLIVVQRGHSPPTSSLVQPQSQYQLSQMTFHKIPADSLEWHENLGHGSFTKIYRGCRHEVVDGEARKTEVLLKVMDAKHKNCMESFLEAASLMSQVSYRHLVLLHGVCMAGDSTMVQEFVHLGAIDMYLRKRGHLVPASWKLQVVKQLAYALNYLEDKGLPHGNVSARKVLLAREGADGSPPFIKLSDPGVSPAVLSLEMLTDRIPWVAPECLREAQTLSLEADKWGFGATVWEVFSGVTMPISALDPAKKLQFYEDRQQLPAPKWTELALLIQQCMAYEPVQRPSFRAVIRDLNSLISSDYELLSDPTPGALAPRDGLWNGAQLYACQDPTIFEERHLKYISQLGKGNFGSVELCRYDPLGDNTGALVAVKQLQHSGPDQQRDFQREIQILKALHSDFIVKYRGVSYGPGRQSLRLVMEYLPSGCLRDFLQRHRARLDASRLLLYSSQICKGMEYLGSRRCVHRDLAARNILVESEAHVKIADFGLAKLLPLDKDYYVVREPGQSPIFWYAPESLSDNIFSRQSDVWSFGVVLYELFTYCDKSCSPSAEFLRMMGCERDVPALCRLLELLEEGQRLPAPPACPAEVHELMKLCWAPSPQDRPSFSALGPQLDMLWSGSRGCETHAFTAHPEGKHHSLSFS
The data set can be described thus: Inhibition of JAK3 at 1 uM.

For data set [6], the target named is T2, Serine/threonine-protein kinase 3 (Homo sapiens) (UniProt Q13188).
T2 sequence (whole entry): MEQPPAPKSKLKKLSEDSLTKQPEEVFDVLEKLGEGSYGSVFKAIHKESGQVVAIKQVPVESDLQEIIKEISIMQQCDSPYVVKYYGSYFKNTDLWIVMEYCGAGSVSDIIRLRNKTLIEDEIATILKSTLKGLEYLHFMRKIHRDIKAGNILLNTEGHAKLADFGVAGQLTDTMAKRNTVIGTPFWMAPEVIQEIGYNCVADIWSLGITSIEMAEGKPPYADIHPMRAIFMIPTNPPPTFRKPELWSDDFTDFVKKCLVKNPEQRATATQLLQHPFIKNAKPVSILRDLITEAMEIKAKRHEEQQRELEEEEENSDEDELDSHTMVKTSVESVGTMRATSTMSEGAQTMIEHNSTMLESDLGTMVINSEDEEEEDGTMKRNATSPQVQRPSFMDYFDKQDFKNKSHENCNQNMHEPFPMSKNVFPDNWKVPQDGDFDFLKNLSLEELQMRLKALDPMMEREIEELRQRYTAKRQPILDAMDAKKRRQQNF
Nature of the data set: Inhibition of STK3 at 1 uM.

In data set [7] the target is Hepatocyte growth factor receptor (Homo sapiens) (UniProt P08581). The data set can be described thus: Inhibition of MET at 1 uM.
Chain of Hepatocyte growth factor receptor (Homo sapiens) (P08581 whole entry): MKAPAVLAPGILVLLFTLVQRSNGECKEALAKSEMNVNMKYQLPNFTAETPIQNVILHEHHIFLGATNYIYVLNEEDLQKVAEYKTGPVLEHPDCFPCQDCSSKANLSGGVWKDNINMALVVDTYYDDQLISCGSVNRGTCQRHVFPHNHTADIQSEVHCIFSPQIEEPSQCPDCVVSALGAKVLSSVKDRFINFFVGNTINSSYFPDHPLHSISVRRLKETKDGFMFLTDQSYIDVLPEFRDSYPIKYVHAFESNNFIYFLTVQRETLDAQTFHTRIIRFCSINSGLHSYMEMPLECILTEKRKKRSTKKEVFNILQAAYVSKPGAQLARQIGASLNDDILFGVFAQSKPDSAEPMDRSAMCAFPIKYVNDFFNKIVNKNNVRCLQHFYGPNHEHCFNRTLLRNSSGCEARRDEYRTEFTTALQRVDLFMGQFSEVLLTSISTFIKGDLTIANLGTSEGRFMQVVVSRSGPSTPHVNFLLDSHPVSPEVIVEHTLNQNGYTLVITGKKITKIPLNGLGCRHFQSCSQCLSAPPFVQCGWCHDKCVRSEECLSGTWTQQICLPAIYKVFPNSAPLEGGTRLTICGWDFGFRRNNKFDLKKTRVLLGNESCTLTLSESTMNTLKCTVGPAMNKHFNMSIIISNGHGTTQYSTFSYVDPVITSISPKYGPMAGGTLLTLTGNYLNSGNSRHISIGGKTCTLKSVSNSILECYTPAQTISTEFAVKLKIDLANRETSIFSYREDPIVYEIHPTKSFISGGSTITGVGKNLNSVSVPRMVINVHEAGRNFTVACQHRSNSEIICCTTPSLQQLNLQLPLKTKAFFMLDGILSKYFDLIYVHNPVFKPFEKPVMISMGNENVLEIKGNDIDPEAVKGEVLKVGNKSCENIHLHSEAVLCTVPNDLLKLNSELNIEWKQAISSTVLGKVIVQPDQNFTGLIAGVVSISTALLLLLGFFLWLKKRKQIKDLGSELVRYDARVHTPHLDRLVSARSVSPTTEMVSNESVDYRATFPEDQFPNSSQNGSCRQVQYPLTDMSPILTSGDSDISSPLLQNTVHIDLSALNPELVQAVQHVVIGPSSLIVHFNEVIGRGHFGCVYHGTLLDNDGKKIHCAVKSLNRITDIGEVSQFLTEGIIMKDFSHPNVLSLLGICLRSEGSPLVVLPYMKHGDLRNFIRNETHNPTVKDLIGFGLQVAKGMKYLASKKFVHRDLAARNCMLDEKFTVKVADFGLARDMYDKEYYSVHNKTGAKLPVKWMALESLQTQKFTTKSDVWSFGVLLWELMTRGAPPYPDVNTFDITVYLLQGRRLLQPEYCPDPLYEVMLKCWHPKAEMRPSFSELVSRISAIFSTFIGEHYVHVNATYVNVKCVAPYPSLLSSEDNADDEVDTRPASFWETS

For the molecule `CC(=O)N1CC[C@@H](Nc2cncc(C(=O)c3cn(C(C)C)c4ncnc(N)c34)n2)[C@H]1c1ccccc1`, the microsomal CLint in data set [1] was determined as 110 µL/min/mg. Moreover, in data set [2], the concentration for a half-maximal effect (EC50) came to 1700 nM. Moreover, the inhibition in data set [3] is 42%; in data set [4], 15%; in data set [5], -2%; in data set [6] it was 0%; in data set [7], 4%.

With `CC(C)n1cc(C(=O)c2cncc(N[C@@H]3CCN(C=O)[C@@H]3c3ccc(F)cc3)n2)c2c(N)ncnc21`, the microsomal CLint in data set [1] is 62 µL/min/mg. A half-maximal response in data set [2] (EC50) required 700 nM. Besides, the inhibition was 66% in data set [3]; 62% in data set [4]; 16% in data set [5]; 13% in data set [6]; 12% in data set [7].

Take `CC(=O)N1CC[C@@H](Nc2cncc(C(=O)c3cn(C(C)C)c4ncnc(N)c34)n2)[C@H]1c1ccc(F)cc1`: in data set [1], the microsomal CLint turned out to be 120 µL/min/mg. The midpoint of the response in data set [2], the EC50, lay at 1900 nM. Further, the inhibition in data set [3] came out at 76%; in data set [4], 57%; in data set [5], 6%; in data set [6] it was 12%; in data set [7], 8%.

One may read the EC50 as the concentration needed to bring the measured effect to its halfway point. Low values mean higher potency in that assay, high ones lower potency in that assay. Broadly, the inhibition is the relative decrease from the control value, in per cent.

Source of the values: ChEMBL document CHEMBL1938337, “Discovery of novel, potent, and selective inhibitors of 3-phosphoinositide-dependent kinase (PDK1)” (J Med Chem, 2011).
